Source: ChEMBL document CHEMBL1152423, “Development of N-[11C]methylamino 4-hydroxy-2(1H)-quinolone derivatives as PET radioligands for the glycine-binding site of NMDA receptors” (Bioorg Med Chem, 2009)
The source made the active and inactive calls. The rule behind the calls is not given here.

How the values were obtained:
[1] = biological target: Glutamate NMDA receptor; assay: Displacement of [3H]MDL-105519 from glycine binding site of NMDA receptor in rat cortical membrane by liquid scintillation counting; format: cell membranes
Summary of the method: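 Washed rat cortical membranes in 50 mM Tris–HCl (pH 8.0) were incubated 45 min at 4 °C with [3H]MDL-105,519 (2 nM) plus buffer or displacer. Nonspecific binding was defined with excess unlabeled glycine. Samples were filtered on GF/B, washed three times with ice-cold buffer, and counted by liquid scintillation. Ki came from three determinations, each in triplicate.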

[2] = n-Octanol-sodium phosphate buffer partition coefficient, log D at pH 7.4 after 15 mins by shake-flask method; format: physicochemical
Summary of the method: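 Compound (1–2 mg) was shaken 15 min at ambient temperature in n-octanol and 10 mM phosphate buffer (pH 7.4). The mixture was centrifuged at 2500 rpm for 5 min, and both layers were analysed by HPLC (n=3).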

[3] = biological target: T1, Glutamate NMDA receptor (Rattus norvegicus) (UniProt P35439+Q00959+Q00960+Q00961+Q62645+Q8VHN2+Q9R1M7); assay: Binding affinity to glycine binding site of NMDA receptor in hippocampus of rat brain by autoradiography; format: tissue-based; settings: tested as the 11C-labelled form
Summary of the method: (§1)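 Rat brain sagittal sections were preincubated 30 min at 25 °C in 50 mM Tris–HCl (pH 7.4), then incubated 30 min at 25 °C with the [11C]radioligand (1.59–2.13 nM). Sections were rinsed twice for 3 min in cold buffer, dipped in cold water, dried, and exposed to imaging plates for 60 min. Nonspecific binding was taken with the corresponding unlabeled ligand; specific binding is given per region.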

[4] = biological target: T1, Glutamate NMDA receptor (Rattus norvegicus); assay: Binding affinity to glycine binding site of NMDA receptor in cerebral cortex of rat brain by autoradiography; format: tissue-based; settings: tested as the 11C-labelled form; summary of the method: as §1
[5] = biological target: T1, Glutamate NMDA receptor (Rattus norvegicus); assay: Binding affinity to glycine binding site of NMDA receptor in thalamus of rat brain by autoradiography; format: tissue-based; settings: tested as the 11C-labelled form; summary of the method: as §1
[6] = biological target: T1, Glutamate NMDA receptor (Rattus norvegicus); assay: Binding affinity to glycine binding site of NMDA receptor in striatum of rat brain by autoradiography; format: tissue-based; settings: tested as the 11C-labelled form; summary of the method: as §1
[7] = biological target: T1, Glutamate NMDA receptor (Rattus norvegicus); assay: Binding affinity to glycine binding site of NMDA receptor in cerebellum of rat brain by autoradiography; format: tissue-based; settings: tested as the 11C-labelled form; summary of the method: as §1
[8] = biological target: T1, Glutamate NMDA receptor (Rattus norvegicus); assay: Binding affinity to glycine binding site of NMDA receptor in hippocampus of rat brain by autoradiography in presence of glycine; format: tissue-based; settings: tested as the 11C-labelled form
Summary of the method: (§2)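 Hippocampal binding on rat brain slices: 30 min at 25 °C in 50 mM Tris–HCl (pH 7.4) with [11C]radioligand (1.59–2.13 nM), with or without a glycine-site drug (agonists at 1 mM). Slices were rinsed, dried and exposed to imaging plates for 60 min. PSL with drug was divided by PSL without drug to give % total binding, averaged over at least triplicate sections from three animals.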

[9] = biological target: T1, Glutamate NMDA receptor (Rattus norvegicus); assay: Binding affinity to glycine binding site of NMDA receptor in hippocampus of rat brain by autoradiography in presence of glycine-site agonist D-serine; format: tissue-based; settings: tested as the 11C-labelled form; summary of the method: as §2
[10] = biological target: T1, Glutamate NMDA receptor (Rattus norvegicus); assay: Binding affinity to glycine binding site of NMDA receptor in hippocampus of rat brain by autoradiography in presence of glycine-site antagonist L-703717; format: tissue-based; settings: tested as the 11C-labelled form; summary of the method: as §2
[11] = biological target: T1, Glutamate NMDA receptor (Rattus norvegicus); assay: Binding affinity to glycine binding site of NMDA receptor in hippocampus of rat brain by autoradiography in presence of glycine-site antagonist methoxy-MDL-104653; format: tissue-based; settings: tested as the 11C-labelled form; summary of the method: as §2
[12] = biological target: T1, Glutamate NMDA receptor (Rattus norvegicus); assay: Binding affinity to glycine binding site of NMDA receptor in hippocampus of rat brain by autoradiography in presence of glycine-site antagonist MDL-105519; format: tissue-based; settings: tested as the 11C-labelled form; summary of the method: as §2
[13] = system: Blood; assay: Biodistribution in ddY mouse blood assessed per gram of tissue at 7.4 MBq, iv after 30 mins by gamma counting; format: ADME, organism-based; settings: in vivo, 0.5 h
Summary of the method: (§3)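 ddY mice (35–45 g) received about 7.4 MBq of [11C]radioligand in 0.2 ml into the tail vein and were decapitated at 1 or 30 min. Blood, cerebrum and cerebellum were gamma-counted with decay correction and expressed as % injected dose/g; tissue/blood ratios were derived. n=3 or 5.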

[14] = Biodistribution in ddY mouse cerebrum assessed per gram of tissue at 7.4 MBq, iv after 30 mins by gamma counting; format: ADME, organism-based; settings: in vivo, 0.5 h; summary of the method: as §3
[15] = system: Cerebellum; assay: Biodistribution in ddY mouse cerebellum assessed per gram of tissue at 7.4 MBq, iv after 30 mins by gamma counting; format: ADME, organism-based; settings: in vivo, 0.5 h; summary of the method: as §3
[16] = Ratio of drug level in cerebrum to blood of ddY mouse at 7.4 MBq, iv after 30 mins; format: ADME, organism-based; summary of the method: as §3
[17] = Ratio of drug level in cerebellum to blood of ddY mouse at 7.4 MBq, iv after 30 mins; format: ADME, organism-based; summary of the method: as §3
[18] = system: Blood; assay: Biodistribution in mouse blood assessed per gram of tissue at 7.4 MBq, iv after 1 min by gamma counting; format: ADME, organism-based; settings: in vivo
[19] = Biodistribution in mouse cerebrum assessed per gram of tissue at 7.4 MBq, iv after 1 min by gamma counting; format: ADME, organism-based; settings: in vivo
[20] = system: Cerebellum; assay: Biodistribution in mouse cerebellum assessed per gram of tissue at 7.4 MBq, iv after 1 min by gamma counting; format: ADME, organism-based; settings: in vivo
[21] = Ratio of drug level in cerebrum to blood of mouse at 7.4 MBq, iv after 1 min; format: ADME, organism-based
Summary of the method: (§4)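 ddY mice (35–45 g) received ca. 7.4 MBq ¹¹C-labelled ligand (0.2 ml) by tail-vein injection and were decapitated at 1 min. Cerebrum and cerebellum were dissected, and radioactivity was gamma-counted with decay correction and expressed as % injected dose per gram tissue. The value is the tissue-to-blood ratio of % dose/g.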

[22] = Ratio of drug level in cerebellum to blood of mouse at 7.4 MBq, iv after 1 min; format: ADME, organism-based; summary of the method: as §4
[23] = system: Blood; assay: Biodistribution in ddY mouse blood assessed per gram of tissue at 7.4 MBq, iv after 1 min by gamma counting; format: ADME, organism-based; settings: in vivo; summary of the method: as §3
[24] = Biodistribution in ddY mouse cerebrum assessed per gram of tissue at 7.4 MBq, iv after 1 min by gamma counting; format: ADME, organism-based; settings: in vivo; summary of the method: as §3
[25] = system: Cerebellum; assay: Biodistribution in ddY mouse cerebellum assessed per gram of tissue at 7.4 MBq, iv after 1 min by gamma counting; format: ADME, organism-based; settings: in vivo; summary of the method: as §3
[26] = Ratio of drug level in cerebrum to blood of ddY mouse at 7.4 MBq, iv after 1 min; format: ADME, organism-based; summary of the method: as §3
[27] = Ratio of drug level in cerebellum to blood of ddY mouse at 7.4 MBq, iv after 1 min; format: ADME, organism-based; summary of the method: as §3
[28] = biological target: Glutamate NMDA receptor; assay: Binding affinity to glycine binding site of NMDA receptor in rat brain; format: tissue-based
[29] = Plasma protein binding in rat at 0.67 to 0.89 […] after 30 mins by ultrafiltration; format: ADME, cell-free; settings: read-out: PPB (converted)
Summary of the method: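 Rat serum was diluted 10-fold in 66 mM phosphate buffer (pH 7.4) containing [11C]radioligand (0.67–0.89 MBq) and incubated 30 min at 30 °C. It was then ultrafiltered by centrifugation at 2000 rpm for 15 min. Radioactivity in whole plasma and in filtrate was counted to give % bound (mean, n=3).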

For `CNc1cc(Cl)cc2[nH]c(=O)c(-c3cccc(OC)c3)c(O)c12`, which Ki [1] is on record?
Its Ki is 715 nM.

For `COc1ccc(Nc2cccc(-c3c(O)c4ccc(Cl)cc4[nH]c3=O)c2)cc1`, which Ki [1] is on record?
The Ki was 23.6 nM.

With `CNc1ccc(Cc2cccc(-c3c(O)c4ccc(Cl)cc4[nH]c3=O)c2)cc1` as the compound, how does the Ki [1] read?
The Ki was 11.7 nM.

And the logD at 0.25 h [2]?
The logD at 0.25 h was 3.

What about the Activity [3] of the same compound?
The Activity was 70%.

And the Activity [4]?
Its Activity is “Active”.

What about the Activity [5] of the same compound?
Its Activity is “Active”.

And the Activity [6]?
The Activity was “Active”.

And the Activity [7]?
Its Activity is 30%.

And the Activity [8]?
The Activity was 46%.

And the Activity [9]?
The Activity was 46%.

And the Activity [10]?
Its Activity is 58%.

And the Activity [11]?
The Activity was 58%.

What about the Activity [12] of the same compound?
The Activity was 58%.

Which Drug uptake [13] does the source give for `[11CH3]Oc1ccc(Cc2cccc(-c3c(O)c4ccc(Cl)cc4[nH]c3=O)c2)cc1` here?
Its Drug uptake is 3.46 %ID/g.

What about the Drug uptake [14] of the same compound?
Its Drug uptake is 0.2 %ID/g.

And the Drug uptake [15]?
The Drug uptake was 0.24 %ID/g.

And the Kp at 0.5 h [16]?
The Kp at 0.5 h was 0.051.

What about the Kp at 0.5 h [17] of the same compound?
Its Kp at 0.5 h is 0.068.

What about the Drug uptake [18] of the same compound?
The Drug uptake was 8.37 %ID.

And the Drug uptake [19]?
Its Drug uptake is 0.32 %ID.

What about the Drug uptake [20] of the same compound?
Its Drug uptake is 0.36 %ID.

What about the Kp at 1 min [21] of the same compound?
The Kp at 1 min was 0.038.

What about the Kp at 1 min [22] of the same compound?
The Kp at 1 min was 0.043.

Which Drug uptake [23] does the source give for `[11CH3]Nc1ccc(Cc2cccc(-c3c(O)c4ccc(Cl)cc4[nH]c3=O)c2)cc1` here?
Its Drug uptake is 13.08 %ID.

What about the Drug uptake [24] of the same compound?
The Drug uptake was 0.4 %ID.

And the Drug uptake [25]?
The Drug uptake was 0.48 %ID.

What about the Drug uptake [13] of the same compound?
Its Drug uptake is 3.93 %ID/g.

And the Drug uptake [14]?
Its Drug uptake is 0.17 %ID/g.

What about the Drug uptake [15] of the same compound?
Its Drug uptake is 0.23 %ID/g.

And the Kp at 1 min [26]?
The Kp at 1 min was 0.031.

And the Kp at 1 min [27]?
Its Kp at 1 min is 0.037.

What about the Kp at 0.5 h [16] of the same compound?
Its Kp at 0.5 h is 0.043.

And the Kp at 0.5 h [17]?
Its Kp at 0.5 h is 0.058.

For `CCc1cc(Cl)cc2[nH]c(=O)c(-c3cccc(OC)c3)c(O)c12`, which Ki [28] is on record?
The Ki was 7.2 nM.

And the fraction unbound at 0.5 h [29]?
Its fraction unbound at 0.5 h is 0.06.

For `COc1cccc(-c2c(O)c3c(I)cc(Cl)cc3[nH]c2=O)c1`, which Ki [28] is on record?
Its Ki is 10.3 nM.

Which Ki [1] does the source give for `COc1cccc(-c2c(O)c3c(N)cc(Cl)cc3[nH]c2=O)c1` here?
Its Ki is 119 nM.
